# Assay results: ChEMBL document CHEMBL2021854, “2-Aminopyrimidine based 4-aminoquinoline anti-plasmodial agents. Synthesis, biological activity, structure-activity relationship and mode of action studies” (Eur J Med Chem, 2012)
# Assays:
# Plasmodium falciparum [1] = experiment: Antiplasmodial activity chloroquine-sensitive Plasmodium falciparum 3D7 infected in human A+ erythrocytes assessed as inhibition of [3H]-hypoxanthine incorporation after 24 hrs by scintillation counting; type: functional, organism-based
# [2] = Cytotoxicity against african green monkey Vero cells assessed as minimum compound concentration required to causes microscopically detectable alteration of normal cell morphology; type: cell-based; settings: chlorocebus sabaeus
# Procedure, shortened: (§1)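 Confluent, non-proliferating cell cultures were exposed to the compounds. The endpoint was the minimum concentration producing a microscopically detectable alteration of normal cell morphology.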
# Human alphaherpesvirus 3 [3] = experiment: Antiviral activity against thymidine kinase-deficient […] infected in HEL cells assessed as reduction of virus plaque formation after 4 days; type: functional, organism-based; settings: Human alphaherpesvirus 3, 07-1, HEL, 96 h
# Human betaherpesvirus 5 [4] = experiment: Antiviral activity against Human cytomegalovirus Davis infected in HEL cells assessed as inhibition of virus plaque formation after 4 days; type: functional, organism-based; settings: Human betaherpesvirus 5, Davis, 96 h
# Human alphaherpesvirus 1 [5] = experiment: Antiviral activity against HSV1 KOS infected in HEL cells assessed as inhibition of virus-induced cytopathogenicity after 4 days; type: functional, organism-based; settings: Human alphaherpesvirus 1, KOS, 96 h
# Procedure, shortened: (§2)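 Confluent HEL or HeLa monolayers infected with 100 CCID50 of virus in the presence of varying compound concentrations.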
# [6] = Cytotoxicity against human HEL cells assessed as minimum compound concentration required to causes microscopically detectable alteration of normal cell morphology; type: cell-based; procedure, shortened: as §1
# [7] = Cytotoxicity against cat CRFK cells assessed as cell viability by colorimetric formazan-based MTS assay; design: species or system Felis catus; settings: crfk
# Influenza A virus [8] = experiment: Antiviral activity against Influenza A virus H3N2 infected in MDCK cells assessed as reduction visual scoring of virus-induced cytopathogenicity after 4 days; type: functional, organism-based; settings: 96 h
# Procedure, shortened: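 MDCK monolayers infected with 100 CCID50 of influenza A (H1N1 or H3N2) or influenza B, with varying compound concentrations. Cytopathicity read when untreated infected controls reached complete CPE.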
# Heme [9] = experiment: Binding affinity to monomeric heme in HEPES buffer at pH 7.5 by spectrophotometric analysis
# Procedure, shortened: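 Monomeric hemin (2.4 μM, 40% DMSO in water) was titrated with compound (0–70 μM) added from DMSO stocks, with absorbance read at 402 nm after each addition. Buffer was HEPES (pH 7.4) for the neutral condition and MES ([…]) for the pH 5.6 condition. Stoichiometry was by Job's method and log K by HypSpec fitting.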
# HeLa = experiment: Cytotoxicity against human HeLa cells assessed as cell viability by colorimetric formazan-based MTS assay
# Nucleic Acid = experiment: Binding affinity to calf thymus DNA assessed as change in melting temperature; type: nucleic-acid assay; settings: Bos taurus
# Procedure, shortened: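 CT DNA (151 μM NP) was heated with or without compound at a 5:1 DNA:drug ratio in 40% DMSO/TE buffer pH 7.4 with 0.5 mM NaCl. Absorbance at 260 nm was followed with a 0.5 °C/min ramp to obtain Tm.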
# Influenza A virus [10] = experiment: Antiviral activity against Influenza A virus H3N2 infected in MDCK cells assessed as inhibition of virus-induced cytopathogenicity after 4 days by colorimetric formazan-based MTS assay; type: functional, organism-based; settings: 96 h
# [11] = system: Vesicular stomatitis virus; experiment: Antiviral activity against Vesicular stomatitis virus infected in HEL cells assessed as inhibition of virus-induced cytopathogenicity after 4 days; type: functional, organism-based; settings: 96 h; procedure, shortened: as §2
# [12] = Cytotoxicity against MDCK cells assessed as minimum compound concentration required to causes microscopically detectable alteration of normal cell morphology; type: cell-based, Canis lupus familiaris; settings: dog; procedure, shortened: as §1
# [13] = system: Respiratory syncytial virus; experiment: Antiviral activity against Respiratory syncytial virus infected in human HeLa cells assessed as inhibition of virus-induced cytopathogenicity after 4 days; type: functional, organism-based; settings: 96 h
# Procedure, shortened: (§3)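 Confluent HEL, Vero or HeLa monolayers were inoculated with 100 CCID50 of virus in the presence of varying concentrations of compound. Cytopathicity was scored when it reached completion in untreated, virus-infected control cultures.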
# [14] = system: Mammalian orthoreovirus 1; experiment: Antiviral activity against Reovirus-1 infected in african green monkey Vero cells assessed as inhibition of virus-induced cytopathogenicity after 4 days; type: functional, organism-based; settings: Mammalian orthoreovirus 1, Vero, 96 h; procedure, shortened: as §3
# [15] = system: Vesicular stomatitis virus; experiment: Antiviral activity against Vesicular stomatitis virus infected in HeLa cells assessed as inhibition of virus-induced cytopathogenicity after 4 days; type: functional, organism-based; settings: 96 h; procedure, shortened: as §2
# Coxsackievirus B4 = experiment: Antiviral activity against Coxsackie virus B4 infected in african green monkey Vero cells assessed as inhibition of virus-induced cytopathogenicity after 4 days; type: functional, organism-based; settings: Enterovirus B, 96 h; procedure, shortened: as §3
# Human alphaherpesvirus 3 [16] = experiment: Antiviral activity against […] expressing thymidine kinase infected in HEL cells assessed as reduction of virus plaque formation after 4 days; type: functional, cell-based; settings: Human alphaherpesvirus 3, strain Oka vaccine, 96 h
# Human alphaherpesvirus 1 [17] = experiment: Antiviral activity against thymidine kinase-deficient acyclovir-resistant HSV1 KOS infected in HEL cells assessed as inhibition of virus-induced cytopathogenicity after 4 days; type: functional, organism-based; settings: Human alphaherpesvirus 1, KOS, 96 h; procedure, shortened: as §2
# Influenza A virus [18] = experiment: Antiviral activity against Influenza A virus H1N1 infected in MDCK cells assessed as inhibition of virus-induced cytopathogenicity after 4 days by colorimetric formazan-based MTS assay; type: functional, organism-based; settings: 96 h
# Human betaherpesvirus 5 [19] = experiment: Antiviral activity against Cytomegalovirus AD-169 infected in HEL cells assessed as inhibition of virus plaque formation after 4 days; type: functional, organism-based; settings: Human betaherpesvirus 5, AD169, HEL, 96 h
# [20] = system: Human immunodeficiency virus 2; experiment: Antiviral activity against HIV2 infected in human CEM cells assessed as inhibition of virus-induced cytopathic effect after 4 days; type: functional, organism-based; settings: Human immunodeficiency virus 2, CCRF-CEM, 96 h
# Procedure, shortened: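 CEM T-lymphocytes (~3 × 10^5 cells/ml) were infected with HIV-1 IIIB or HIV-2 ROD at ~100 CCID50, then immediately plated with a range of compound concentrations. Giant cell formation was scored microscopically after 4 days at 37 °C. Cytostatic activity was tested in parallel in uninfected CEM cells.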
# [21] = system: Feline infectious peritonitis virus; experiment: Antiviral activity against FIPV infected in cat CRFK cells assessed as inhibition of virus-induced cytopathic effect after 4 days by colorimetric formazan-based MTS assay; type: functional, cell-based; settings: Alphacoronavirus 1, CRFK, 96 h
# Heme [22] = experiment: Binding affinity to monomeric heme in HEPES buffer at pH 5.6 by spectrophotometric analysis
# Punta Toro virus = experiment: Antiviral activity against Punta Toro virus infected in african green monkey Vero cells assessed as inhibition of virus-induced cytopathogenicity after 4 days; type: functional, organism-based; settings: 96 h; procedure, shortened: as §3
# Sindbis virus = experiment: Antiviral activity against Sindbis virus infected in african green monkey Vero cells assessed as inhibition of virus-induced cytopathogenicity after 4 days; type: functional, organism-based; settings: 96 h; procedure, shortened: as §3
# [23] = Inhibition of beta-hematin formation assessed as Ferriprotoporphyrin IX biomineralisation at 1 mg/ml after 24 hrs; type: functional
# Procedure, shortened: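 Hemin chloride (0.5 mg/ml in DMSO) mixed with 0.5 M sodium acetate buffer pH 4.4 and drug or solvent control, incubated 37 °C for 24 h. Pellet washed with DMSO to remove unreacted hemin, dissolved in 0.1 N NaOH, absorbance read at 405 nm; percent inhibition relative to control. Highest concentration tested 1 mg/ml.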
# [24] = Selectivity index, ratio of CC50 for MDCK cells to IC50 for chloroquine-resistant Plasmodium falciparum K1; type: functional
# Procedure, shortened: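 Selectivity index computed as MTS-based CC50 on MDCK cells divided by IC50 against P. falciparum K1.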
# Plasmodium falciparum [25] = experiment: Antiplasmodial activity chloroquine-resistant Plasmodium falciparum K1 infected in human A+ erythrocytes assessed as inhibition of [3H]-hypoxanthine incorporation after 24 hrs by scintillation counting; type: functional, organism-based
Compound,IC50 (Plasmodium falciparum [1]),MCC [2],EC50 (Human alphaherpesvirus 3 [3]),EC50 (Human betaherpesvirus 5 [4]),EC50 (Human alphaherpesvirus 1 [5]),MCC [6],CC50 [7],EC50 (Influenza A virus [8]),log Ks (Heme [9]),CC50 (HeLa),ΔTm (Nucleic Acid),EC50 (Influenza A virus [10]),EC50 [11],MCC [12],EC50 [13],EC50 [14],EC50 [15],EC50 (Coxsackievirus B4),EC50 (Human alphaherpesvirus 3 [16]),EC50 (Human alphaherpesvirus 1 [17]),further results
Cc1nc(NCCCCNc2ccnc3cc(Cl)ccc23)nc(-c2ccccc2[N+](=O)[O-])c1C(=O)OC(C)C,0.0182 µM,100 µM,> 4 µM,> 4 µM,> 4 µM,20 µM,27.2 µM,> 0.8 µM,5.08,4.4 µM,2.5 °C,> 0.8 µM,> 4 µM,4000 nM,> 20 µM,> 20 µM,> 20 µM,> 20 µM,4 µM,> 4 µM,EC50 (Influenza A virus [18]): > 0.8 µM; EC50 (Human betaherpesvirus 5 [19]): > 4 µM; EC50 [20]: > 2 µM; EC50 [21]: > 20 µM; log Ks (Heme [22]): 4.97; EC50 (Punta Toro virus): > 20 µM; EC50 (Sindbis virus): > 20 µM; inhibition [23]: 100%; Ratio CC50/IC50 [24]: 638; IC50 (Plasmodium falciparum [25]): 0.0036 µM
CCOC(=O)c1c(C)nc(NCCCCNc2ccnc3cc(Cl)ccc23)nc1-c1ccccc1,0.202 µM,> 100 µM,> 20 µM,1.46 µM,> 100 µM,> 20 µM,13.9 µM,> 0.16 µM,6.02,1.84 µM,3 °C,> 0.16 µM,> 100 µM,800 nM,> 100 µM,> 100 µM,> 100 µM,> 100 µM,4 µM,> 100 µM,EC50 (Influenza A virus [18]): > 0.16 µM; EC50 (Human betaherpesvirus 5 [19]): 2 µM; EC50 [20]: > 2 µM; EC50 [21]: > 4 µM; log Ks (Heme [22]): 5.28; EC50 (Punta Toro virus): > 100 µM; EC50 (Sindbis virus): > 100 µM; inhibition [23]: 100%; Ratio CC50/IC50 [24]: 34.41; IC50 (Plasmodium falciparum [25]): 0.0261 µM
